Assay results: ChEMBL document CHEMBL4411332, “Deciphering the Role of Intramolecular Networking in Cholic Acid-Peptide Conjugates on the Lipopolysaccharide Surface in Combating Gram-Negative Bacterial Infections” (J Med Chem, 2019)
≈ marks a conversion by molar mass, not a printed value. Calls of active or inactive are those of the source. The calls are words filed in the database; no cut-off is given here.

How the values were obtained:
Escherichia coli [1] = assay: Antibacterial activity against Escherichia coli by broth dilution assay; type: functional
How it was run: (§1)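 MIC99 by broth-dilution assay; antibacterial and culture details are in the Supporting Information.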

Klebsiella pneumoniae = assay: Antibacterial activity against Klebsiella pneumoniae by broth dilution assay; type: functional; how it was run: as §1
Acinetobacter baumannii = assay: Antibacterial activity against Acinetobacter baumannii by broth dilution assay; type: functional; how it was run: as §1
Erythrocyte = assay: Hemolytic activity against human RBC incubated for 1 hr; type: ADME, cell-based
A549 = assay: Cytotoxicity against human A549 cells incubated for 48 hrs by MTT assay; type: cell-based; conditions: a549, 48 h
Escherichia coli [2] = assay: Antimicrobial activity against compound-pre-treated Escherichia coli by broth dilution assay based drug resistance development assay; type: functional, organism-based
How it was run: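 E. coli pre-treated with compound, then MIC₉₉ redetermined by broth-dilution assay in four replicates; reported as fold change in MIC₉₉ relative to starting value to assess resistance development.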

[3] = Binding affinity to DPH-doped model gram negative bacterial membrane (LPS/DPPE/DMPG lipids) assessed as increase in membrane fluidity by fluorescence anisotrophy
How it was run: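 Vesicles of LPS, DPPE and DMPG doped with DPH were incubated with compound, and the change in DPH fluorescence anisotropy was recorded. Mean ± SD of three replicates, unpaired two-tailed t-test.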

[4] = Solubility in water; type: physicochemical; conditions: buffer

SMILES | MIC99 (Escherichia coli [1]) | MIC99 (Klebsiella pneumoniae) | MIC99 (Acinetobacter baumannii) | Activity (Erythrocyte) | Activity (A549) | Activity (Escherichia coli [2]) | Activity [3] | solubility [4]
CC[C@H](C)[C@H](N)C(=O)NCC(=O)O[C@@H]1CC[C@@]2(C)[C@@H](C1)C[C@@H](OC(=O)CNC(=O)[C@@H](N)[C@@H](C)CC)[C@@H]1[C@@H]2C[C@H](OC(=O)CNC(=O)[C@@H](N)[C@@H](C)CC)[C@]2(C)[C@@H]([C@H](C)CCC(=O)OCc3ccccc3)CC[C@@H]12 | 8 µM (≈ 8.07 µg/mL) | 16 µM (≈ 16.1 µg/mL) | 16 µM (≈ 16.1 µg/mL) | Toxic | Toxic |  |  | 
NC[C@@H]1O[C@H](O[C@H]2[C@@H](O)[C@H](O[C@@H]3[C@@H](O)[C@H](N)C[C@H](N)[C@H]3O[C@H]3O[C@H](CN)[C@@H](O)[C@H](O)[C@H]3N)O[C@@H]2CO)[C@H](N)[C@@H](O)[C@@H]1O |  |  |  |  |  | inactive |  | 
C[C@H](CCC(=O)OCc1ccccc1)[C@H]1CC[C@H]2[C@@H]3[C@H](OC(=O)CNC(=O)[C@@H](N)Cc4c[nH]c5ccccc45)C[C@@H]4C[C@H](OC(=O)CNC(=O)[C@@H](N)Cc5c[nH]c6ccccc56)CC[C@]4(C)[C@H]3C[C@H](OC(=O)CNC(=O)[C@@H](N)Cc3c[nH]c4ccccc34)[C@]12C.Cl.Cl.Cl | inactive |  |  |  |  |  | inactive | Insoluble
